An excerpt weighted towards active compounds, which were near 1.5% of everything screened.
SIRT5 inh – blocks human SIRT5 desuccinylation of peptide; Q9NXA8; Purified SirT5, succinyl-peptide AMC, trypsin-coupled fluorescence; inhibition, % at 15 µM; 1.1% of 330,000 active; in the data active = inhibition above about 15%
Target sequence (Q9NXA8 whole entry, looked up): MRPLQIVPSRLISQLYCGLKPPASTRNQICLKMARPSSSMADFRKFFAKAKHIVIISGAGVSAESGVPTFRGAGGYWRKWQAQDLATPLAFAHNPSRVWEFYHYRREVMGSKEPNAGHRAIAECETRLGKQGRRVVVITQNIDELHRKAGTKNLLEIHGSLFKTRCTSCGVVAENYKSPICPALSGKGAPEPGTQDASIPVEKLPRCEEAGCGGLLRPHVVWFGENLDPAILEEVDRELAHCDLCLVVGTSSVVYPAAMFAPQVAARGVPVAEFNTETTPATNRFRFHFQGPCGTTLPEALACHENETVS
CRFR2-BP antag – CRF-BP/CRF-R2 complex antagonism; AID 588475; HEK293 CRF-R2/CRF-BP, CRF-induced calcium fluorescence; 0.59% of 350,000 active; inhibition, % at 11.8 µM;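 active = inhibition of the ligand-induced calcium signal above about 50% at the single tested concentration, limit read from the data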
S100A4 inh HTS – inhibitors of human S100A4 binding to myosin IIA peptide | S100A4/TAMRA-MyoIIA peptide fluorescence polarization | P26447 | inhibition, % at 10.7 µM | 0.14% of 360,000 active;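 active = mean inhibition of at least 70% across replicates, with every replicate also reaching that level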
Target sequence (P26447 whole entry, looked up): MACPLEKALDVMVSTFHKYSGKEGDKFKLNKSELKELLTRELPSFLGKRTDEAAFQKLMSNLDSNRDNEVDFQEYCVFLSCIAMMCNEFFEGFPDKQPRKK
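Test system – S100A4 monomer (human) · Compound – single-point compound testing · Schedule – 5 min incubation before reading · Probe or stimulus – TAMRA-labelled myosin IIA heavy-chain peptide probe, 5 nM · Benchmarks – neutral control DMSO, positive control TFP · Medium – Calcium-containing HEPES buffer, pH 7.2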
PKA-R1A activ – activates the PKA-R1A holoenzyme complex; PKA-R1A dissociation, Cy5-IP20 fluorescence polarization; scaled: DMSO 0%, 113 µM cGMP 100%; activation, % at 11.4 µM; 0.083% of 340,000 active; P00514+P68181;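 active = percent activation above the mean of all tested compounds plus 3 SD, cut at about 19% in these data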;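 also: higher means more PKAc released from R1A so a rise in polarization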
PKA-R2B activ – activators of human PKA-R2B complex; P22694+P31323; PKA-R2B holoenzyme dissociation, Cy5-IP20 fluorescence polarization; R2B truncated from residue 108, S112A mutant; 0% DMSO only, 100% 113 µM cGMP; activation, % at 11.4 µM; 0.079% of 340,000 active;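 active = activation above a cutoff set at the mean over all compounds plus 3 SD, cut at about 18% in these data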;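 also: higher means more holoenzyme dissociation and a rise in polarization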
Large screens that a line does not name were inactive.

COc1ccc(NC(=O)Nc2ccc3c(c2)CC(=O)N([C@@H](C)CO)C[C@@H](C)[C@@H](CN(C)S(=O)(=O)c2cn(C)cn2)O3)cc1	none (no result: CRFR2-BP antag, PKA-R1A activ, PKA-R2B activ)
CC(C)NC(=O)N[C@@H]1C=C[C@H](CC(=O)NCCCN(C)C)O[C@@H]1CO	none (no result: CRFR2-BP antag, PKA-R1A activ, PKA-R2B activ)
CC(=O)c1ccc(NC(=O)CSc2ccc(-c3ccc4c(c3)OCO4)nn2)cc1	CRFR2-BP antag 122.3 (no result: SIRT5 inh, S100A4 inh HTS)
Cc1c(Cl)ccc2c1NC(=O)C21NC(CCC(N)=O)[C@H]2C(=O)N(c3ccc(Cl)cc3)C(=O)[C@H]21 (stereo partly drawn)	CRFR2-BP antag 50 (no result: SIRT5 inh, S100A4 inh HTS)
CCCNC(=O)C[C@@H]1CC[C@H]2[C@@H](COC[C@@H](O)CN2Cc2cccc(F)c2)O1	none (no result: CRFR2-BP antag, PKA-R1A activ, PKA-R2B activ)
CCCCn1c(N)c(N(CC)C(=O)c2c(CC)noc2C)c(=O)[nH]c1=O	none
C=CCNC(=O)[C@@H]1[C@H]2C(=O)O[C@H](c3ccccc3)[C@H](c3ccccc3)N2[C@H](c2ccccc2OCCO)[C@@]12C(=O)N(C(=O)OCCOC)c1ccc(C#CC3(O)CCCCCC3)cc12	none (no result: CRFR2-BP antag, PKA-R1A activ, PKA-R2B activ)
Cc1ccccc1NS(=O)(=O)c1ccc(C(=O)N(C)CC(=O)Nc2ccccc2Br)cc1	CRFR2-BP antag 88
C[C@H]1CN([C@@H](C)CO)C(=O)c2cccc(NC(=O)Nc3ccc(C(F)(F)F)cc3)c2O[C@H]1CN(C)S(=O)(=O)c1ccc(F)cc1	SIRT5 inh 15.6 (no result: CRFR2-BP antag, PKA-R1A activ, PKA-R2B activ)
C[C@@H]1CN([C@@H](C)CO)C(=O)c2cc(NS(=O)(=O)c3ccc(F)cc3)ccc2O[C@@H](C)CCCCO[C@@H]1CN(C)S(=O)(=O)c1ccc(Cl)cc1	SIRT5 inh 24.9 (no result: CRFR2-BP antag, PKA-R1A activ, PKA-R2B activ)
COc1ccc(C)cc1NC(=O)CNC(c1ccccc1)c1ccccc1	none
COc1ccc(CN2C[C@@H](O)COC[C@H]3O[C@H](CC(=O)NCCN4CCCC4)CC[C@@H]32)cc1	SIRT5 inh 21 (no result: CRFR2-BP antag, PKA-R1A activ, PKA-R2B activ)
CN1C(=O)c2cc(NC(=O)C3CC3)ccc2OC[C@H]2O[C@H](CC(=O)NC3CCC3)CC[C@@H]21	none (no result: CRFR2-BP antag, PKA-R1A activ, PKA-R2B activ)
N[C@@H](CO)c1nnc([C@H](Cc2ccc(O)cc2)NC(=O)C2CCNCC2)o1	SIRT5 inh 28
COc1cc(C2CC(=O)c3c(ccc4ccccc34)N2)ccc1O (stereo not drawn)	none (no result: SIRT5 inh, S100A4 inh HTS)
Cc1noc(C)c1NC(=O)Nc1ccc2c(c1)C(=O)N([C@@H](C)CO)C[C@@H](C)[C@@H](CN(C)S(=O)(=O)c1ccc(F)cc1)O2	none (no result: CRFR2-BP antag, PKA-R1A activ, PKA-R2B activ)
CC(C)NC(=O)N1[C@@H](CO)[C@@H](c2ccccc2)C12CN(C(=O)CN(C)C)C2	none (no result: CRFR2-BP antag, PKA-R1A activ, PKA-R2B activ)
Cn1c(-c2ccc(C#N)cc2)c(C#Cc2ccccc2)c2ccccc21	none
COc1cccc2cc(-c3nnc(-c4ccccc4)o3)c(=O)oc12	CRFR2-BP antag 90.1
CO[C@@H]1CN(C)C(=O)c2ccc(NC(=O)C3CC3)cc2OC[C@H](C)N(C(=O)c2cnccn2)C[C@H]1C	none (no result: CRFR2-BP antag, PKA-R1A activ, PKA-R2B activ)
CCOc1ccc(C(=O)NNC(=O)CCNC(=O)c2ccco2)cc1OC	CRFR2-BP antag 97.4
COc1ccc(C2CCCN2C(=O)Nc2ccc(C)c(C)c2)cc1OC (stereo not drawn)	SIRT5 inh 16, CRFR2-BP antag 80
CC=Cc1ccc2n(c1=O)C[C@H]1[C@H](CO)[C@@H](C(=O)NCc3ccc4c(c3)OCO4)[C@@H]2N1C(=O)C1CC1 (mixture of isomers)	none (no result: CRFR2-BP antag, PKA-R1A activ, PKA-R2B activ)
CCCc1cn(CC[C@@H]2CC[C@H](NC(=O)C3CCOCC3)[C@H](CO)O2)nn1	none (no result: CRFR2-BP antag, PKA-R1A activ, PKA-R2B activ)
OC[C@H]1[C@H](c2ccc(C#CC3(O)CCCC3)cc2)[C@@H]2CN(Cc3cccnc3)CCCCN12	none (no result: CRFR2-BP antag, PKA-R1A activ, PKA-R2B activ)
O=C(C[C@@H]1CC[C@H]2[C@@H](COC[C@@H](O)CN2C(=O)Nc2ccc(Cl)cc2)O1)NCc1ccncn1	none (no result: CRFR2-BP antag, PKA-R1A activ, PKA-R2B activ)
CC1=NN(c2ccccc2)C(=O)C1C=Nc1ccccc1O (stereo not drawn)	none
Cc1cc(Br)ccc1NC(=O)C1CSC2(C)CCC(=O)N12 (stereo not drawn)	none
COc1ccc(-c2nnc(Nc3ccc(S(=O)(=O)Nc4nccs4)cc3)c3ccccc23)cc1	CRFR2-BP antag 61
N=c1c2c(ncn1CCCO)Oc1c(ccc3ccccc13)C2c1ccccc1 (stereo not drawn)	none
NC(=O)NCC#Cc1ccc2c(c1)[C@]1(C(=O)N2)[C@H](c2ccccc2OCCO)N2[C@H](c3ccccc3)[C@H](c3ccccc3)OC(=O)[C@H]2[C@@H]1C(=O)N1CCCCCCC1	none (no result: CRFR2-BP antag, PKA-R1A activ, PKA-R2B activ)
O=C(CCCN1C(=O)/C(=C\c2ccccc2)SC1=S)Nc1ccc(O)cc1C(=O)O	none
